From ChEMBL document CHEMBL4392864, “Diketopiperazine-Type Alkaloids from a Deep-Sea-Derived Aspergillus puniceus Fungus and Their Effects on Liver X Receptor α” (J Nat Prod, 2019)
Calls of active or inactive are those of the source. The rule behind the calls is not given here.

Assays:
[1] = molecular target: Tyrosine-protein phosphatase non-receptor type 6 (Homo sapiens, UniProt P29350); experiment: Inhibition of recombinant human SHP1 expressed in Escherichia coli […] preincubated for 15 mins followed by substrate addition and measured after 60 mins
Chain of Tyrosine-protein phosphatase non-receptor type 6 (P29350 whole entry): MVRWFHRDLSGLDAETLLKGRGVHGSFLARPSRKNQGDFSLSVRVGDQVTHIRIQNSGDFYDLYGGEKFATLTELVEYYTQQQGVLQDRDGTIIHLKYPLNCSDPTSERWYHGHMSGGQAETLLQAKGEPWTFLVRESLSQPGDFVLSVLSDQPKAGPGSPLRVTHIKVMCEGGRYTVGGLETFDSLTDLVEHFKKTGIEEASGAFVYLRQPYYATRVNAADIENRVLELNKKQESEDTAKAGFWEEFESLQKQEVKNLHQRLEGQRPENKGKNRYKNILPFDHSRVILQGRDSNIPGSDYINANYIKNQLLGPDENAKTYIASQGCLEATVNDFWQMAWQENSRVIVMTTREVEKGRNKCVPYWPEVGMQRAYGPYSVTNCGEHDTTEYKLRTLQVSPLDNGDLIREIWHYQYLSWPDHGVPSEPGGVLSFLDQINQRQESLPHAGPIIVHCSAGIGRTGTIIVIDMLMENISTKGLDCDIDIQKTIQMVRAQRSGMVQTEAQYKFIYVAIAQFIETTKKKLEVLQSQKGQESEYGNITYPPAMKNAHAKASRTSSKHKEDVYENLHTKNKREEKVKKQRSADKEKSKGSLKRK
Procedure, shortened: (§1)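 Recombinant human phosphatases were expressed in E. coli and purified. Enzyme and compound were preincubated for 15 min at room temperature in pH 6.5 buffer (50 mM HEPES, 100 mM NaCl, 1 mM EDTA, 1 mM DTT). Buffer containing 50 mM pNPP was then added and the mix incubated for 60 min at 37 °C. Product p-nitrophenol was read at 405 nm. Assays were run in triplicate and IC50 derived.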

[2] = molecular target: T1, Tyrosine-protein phosphatase non-receptor type 1 (Homo sapiens) (UniProt P18031); experiment: (§2) Inhibition of recombinant human PTP1B expressed in Escherichia coli […] preincubated for 15 mins followed by substrate addition and measured after 60 mins; procedure, shortened: as §1
T1 sequence (whole entry): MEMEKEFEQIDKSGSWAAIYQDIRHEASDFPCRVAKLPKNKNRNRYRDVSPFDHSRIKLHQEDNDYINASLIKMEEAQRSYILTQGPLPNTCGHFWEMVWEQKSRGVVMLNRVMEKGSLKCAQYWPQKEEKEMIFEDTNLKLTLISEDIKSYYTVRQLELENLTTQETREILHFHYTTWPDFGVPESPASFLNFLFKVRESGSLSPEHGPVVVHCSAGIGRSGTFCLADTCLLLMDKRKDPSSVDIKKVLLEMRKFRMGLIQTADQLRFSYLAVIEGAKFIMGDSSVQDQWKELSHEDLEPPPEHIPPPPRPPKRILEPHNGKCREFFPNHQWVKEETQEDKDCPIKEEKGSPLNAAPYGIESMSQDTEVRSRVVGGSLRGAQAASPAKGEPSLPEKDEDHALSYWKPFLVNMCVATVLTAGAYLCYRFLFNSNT

Fusarium oxysporum = experiment: Antifungal activity against Fusarium oxysporum HNM 1003 assessed as growth inhibition at 0.6 mM measured after 48 hrs by microbroth dilution method; assay type: functional; conditions: HNM 1003, 48 h, read-out: GI
Procedure, shortened: (§3)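 Fungi were grown on PDA plates for 6−8 days at 30 °C, then the mycelia were moved into PD medium and filtered through cotton to give a spore suspension. Each well held PD medium, sample from a 10 mg/mL DMSO stock at about 0.6 mM, and spores (1 × 10^6 CFU). DMSO served as the negative control. OD600 was read at 0 and 48 h at 28 °C and percent growth inhibition calculated.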

[3] = molecular target: T2, Tyrosine-protein phosphatase non-receptor type 9 (Homo sapiens) (UniProt P43378); experiment: (§4) Inhibition of recombinant human MEG2 expressed in Escherichia coli […] preincubated for 15 mins followed by substrate addition and measured after 60 mins; procedure, shortened: as §1
T2 sequence (whole entry): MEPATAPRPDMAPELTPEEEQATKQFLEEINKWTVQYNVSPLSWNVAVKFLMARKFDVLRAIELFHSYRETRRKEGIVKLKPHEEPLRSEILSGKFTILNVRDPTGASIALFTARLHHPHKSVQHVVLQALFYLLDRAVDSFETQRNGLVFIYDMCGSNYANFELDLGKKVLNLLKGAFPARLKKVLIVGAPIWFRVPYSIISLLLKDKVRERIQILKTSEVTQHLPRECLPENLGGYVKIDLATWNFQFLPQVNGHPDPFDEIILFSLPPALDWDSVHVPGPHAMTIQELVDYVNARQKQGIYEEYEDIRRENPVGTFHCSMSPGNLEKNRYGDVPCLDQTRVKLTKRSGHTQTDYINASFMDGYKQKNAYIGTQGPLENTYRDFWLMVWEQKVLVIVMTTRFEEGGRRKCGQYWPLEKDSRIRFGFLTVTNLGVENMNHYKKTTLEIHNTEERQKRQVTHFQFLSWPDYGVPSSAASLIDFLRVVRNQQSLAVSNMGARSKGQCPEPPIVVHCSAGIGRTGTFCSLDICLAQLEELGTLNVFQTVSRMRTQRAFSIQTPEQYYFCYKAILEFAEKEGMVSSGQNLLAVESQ

[4] = molecular target: Indoleamine 2,3-dioxygenase 1 (Homo sapiens, UniProt P14902); experiment: Inhibition of recombinant human IDO1 expressed in Escherichia coli […] preincubated for 15 mins followed by substrate addition and measured after 60 mins
[5] = molecular target: L-lactate dehydrogenase A chain (Homo sapiens) (UniProt P00338); experiment: Inhibition of recombinant human LDHA expressed in Escherichia coli […] preincubated for 15 mins followed by substrate addition and measured after 60 mins
[6] = system: Colletotrichum gloeosporioides; experiment: Antifungal activity against Colletotrichum gloeosporioides HNM 1003 assessed as growth inhibition at 0.6 mM measured after 48 hrs by microbroth dilution method; assay type: functional; conditions: HNM 1003, 48 h, read-out: GI; procedure, shortened: as §3
Curvularia australiensis = experiment: Antifungal activity against Curvularia australiensis BY01 assessed as growth inhibition at 0.6 mM measured after 48 hrs by microbroth dilution method; assay type: functional; conditions: BY01, 48 h, read-out: GI; procedure, shortened: as §3
[7] = molecular target: T3, Oxysterols receptor LXR-alpha (Homo sapiens, UniProt Q13133); experiment: Transactivation of recombinant GAL4-fused human LXRalpha LBD (163 to 447 residues) expressed in human L02 cells measured after 24 hrs by luciferase reporter gene assay; assay type: cell-based
T3 sequence (Q13133 whole entry): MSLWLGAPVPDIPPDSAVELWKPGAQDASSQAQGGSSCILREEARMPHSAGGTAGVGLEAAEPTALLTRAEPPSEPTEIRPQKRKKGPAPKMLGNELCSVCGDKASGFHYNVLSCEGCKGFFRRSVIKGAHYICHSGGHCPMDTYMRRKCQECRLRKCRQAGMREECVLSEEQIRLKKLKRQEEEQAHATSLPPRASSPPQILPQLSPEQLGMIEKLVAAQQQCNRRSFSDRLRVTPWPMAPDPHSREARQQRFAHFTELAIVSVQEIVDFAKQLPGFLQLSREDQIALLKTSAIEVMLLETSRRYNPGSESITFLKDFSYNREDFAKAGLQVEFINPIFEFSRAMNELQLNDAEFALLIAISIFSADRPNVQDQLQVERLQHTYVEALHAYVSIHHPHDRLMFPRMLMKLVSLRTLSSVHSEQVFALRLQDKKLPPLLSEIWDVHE

[8] = molecular target: T4, Tyrosine-protein phosphatase non-receptor type 11 (Homo sapiens) (UniProt Q06124); experiment: (§5) Inhibition of recombinant human SHP2 expressed in Escherichia coli […] preincubated for 15 mins followed by substrate addition and measured after 60 mins; procedure, shortened: as §1
T4 sequence (whole entry): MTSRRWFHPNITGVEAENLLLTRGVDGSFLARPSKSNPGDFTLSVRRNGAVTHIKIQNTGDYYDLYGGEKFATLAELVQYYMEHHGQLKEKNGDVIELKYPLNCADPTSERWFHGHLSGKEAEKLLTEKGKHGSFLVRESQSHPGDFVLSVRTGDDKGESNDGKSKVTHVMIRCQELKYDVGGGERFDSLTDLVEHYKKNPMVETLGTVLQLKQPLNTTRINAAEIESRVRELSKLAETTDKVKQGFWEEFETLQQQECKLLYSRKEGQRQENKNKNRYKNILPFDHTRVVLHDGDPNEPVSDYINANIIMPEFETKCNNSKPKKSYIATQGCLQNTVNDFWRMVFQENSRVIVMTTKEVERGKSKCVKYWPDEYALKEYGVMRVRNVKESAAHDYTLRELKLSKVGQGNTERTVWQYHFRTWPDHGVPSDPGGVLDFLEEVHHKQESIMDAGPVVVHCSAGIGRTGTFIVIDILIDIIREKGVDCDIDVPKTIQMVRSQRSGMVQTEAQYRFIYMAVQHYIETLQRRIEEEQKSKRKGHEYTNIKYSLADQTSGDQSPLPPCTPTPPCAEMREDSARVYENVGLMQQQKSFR

[9] = molecular target: T5, Tyrosine-protein phosphatase non-receptor type 2 (Homo sapiens) (UniProt P17706); experiment: (§6) Inhibition of recombinant human TCPTP expressed in Escherichia coli […] preincubated for 15 mins followed by substrate addition and measured after 60 mins; procedure, shortened: as §1
T5 sequence (whole entry): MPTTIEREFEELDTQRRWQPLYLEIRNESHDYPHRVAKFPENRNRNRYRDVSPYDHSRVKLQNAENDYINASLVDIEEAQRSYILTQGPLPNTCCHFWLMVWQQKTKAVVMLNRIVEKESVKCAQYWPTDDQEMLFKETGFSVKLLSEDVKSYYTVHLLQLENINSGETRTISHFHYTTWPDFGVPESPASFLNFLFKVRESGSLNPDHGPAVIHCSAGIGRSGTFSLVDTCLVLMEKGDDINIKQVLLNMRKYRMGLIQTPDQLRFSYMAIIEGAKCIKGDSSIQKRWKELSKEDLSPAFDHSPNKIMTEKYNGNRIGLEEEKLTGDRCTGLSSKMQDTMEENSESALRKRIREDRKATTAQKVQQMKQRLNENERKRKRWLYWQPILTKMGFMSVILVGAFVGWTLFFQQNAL

Pyricularia oryzae = experiment: Antifungal activity against Pyricularia oryzae HNM 1003 assessed as growth inhibition at 0.6 mM measured after 48 hrs by microbroth dilution method; assay type: functional; conditions: HNM 1003, 48 h, read-out: GI
[10] = molecular target: T6, Tyrosine-protein phosphatase non-receptor type 1 (Homo sapiens, UniProt P18031); experiment: as §2; procedure, shortened: as §1
T6 sequence (P18031 whole entry): T1 sequence (whole entry)

[11] = molecular target: T7, Tyrosine-protein phosphatase non-receptor type 9 (Homo sapiens, UniProt P43378); experiment: as §4; procedure, shortened: as §1
T7 sequence (P43378 whole entry): T2 sequence (whole entry)

[12] = molecular target: T8, Tyrosine-protein phosphatase non-receptor type 11 (Homo sapiens, UniProt Q06124); experiment: as §5; procedure, shortened: as §1
T8 sequence (Q06124 whole entry): T4 sequence (whole entry)

[13] = molecular target: T9, Tyrosine-protein phosphatase non-receptor type 2 (Homo sapiens, UniProt P17706); experiment: as §6; procedure, shortened: as §1
T9 sequence (P17706 whole entry): T5 sequence (whole entry)

Compound | inhibition [1] | inhibition [2] | inhibition of growth at 600 µM (Fusarium oxysporum) [%] | inhibition [3] | inhibition [4] | inhibition [5] | inhibition of growth at 600 µM [6] [%] | inhibition of growth at 600 µM (Curvularia australiensis) [%] | EC50 [7] [µM] | inhibition [8] | inhibition [9] | inhibition of growth at 600 µM (Pyricularia oryzae) [%] | IC50 [1] [µM] | IC50 [10] [µM] | IC50 [11] [µM] | IC50 [4] [µM] | IC50 [12] [µM] | IC50 [13] [µM]
CO[C@]1(Cc2ccccc2)NC(=O)[C@@H](C)n2c1nc1c(O)cccc1c2=O | inactive | inactive | < 50 | inactive | inactive | inactive | < 50 | < 50 | 5.1 | inactive | inactive | < 50 |  |  |  |  |  | 
CC[C@@H](C)C1=C2N=C3OC=CC=C[C@]3(OC)C(=O)N2[C@@H](Cc2ccccc2)C(=O)N1 |  |  | < 50 |  |  | inactive | < 50 | < 50 | 41 |  |  | < 50 | 14 to 87 | 14 to 87 | 14 to 87 | 14 to 87 | 14 to 87 | 14 to 87
C[C@@H]1C(=O)N[C@](O)(Cc2ccccc2)c2nc3c(O)cccc3c(=O)n21 | inactive | inactive | < 50 | inactive | inactive | inactive | < 50 | < 50 | 5.3 | inactive | inactive | < 50 |  |  |  |  |  | 
C[C@@H]1C(=O)N[C@@](O)(Cc2ccccc2)c2nc3c(O)cccc3c(=O)n21 | inactive | inactive | < 50 | inactive | inactive | inactive | < 50 | < 50 | 1.7 | inactive | inactive | < 50 |  |  |  |  |  | 
C[C@@H]1C(=O)N/C(=C\c2ccccc2)c2nc3c(O)cccc3c(=O)n21 |  |  | < 50 |  |  | inactive | < 50 | < 50 | 1.7 |  |  | < 50 | 14 to 87 | 14 to 87 | 14 to 87 | 14 to 87 | 14 to 87 | 14 to 87
CO[C@]1(Cc2ccccc2)NC(=O)[C@@H](C)n2c1nc1c(c2=O)C=CC=CO1 | inactive | inactive | < 50 | inactive | inactive | inactive | < 50 | < 50 | 15 | inactive | inactive | < 50 |  |  |  |  |  | 
C[C@@H]1C(=O)N/C(=C\c2ccccc2)c2nc3c(c(=O)n21)C=CC=CO3 | inactive | inactive | < 50 | inactive | inactive | inactive | < 50 | < 50 | 50 | inactive | inactive | < 50 |  |  |  |  |  | 
C[C@@H]1C(=O)N[C@@](O)(Cc2ccccc2)c2nc3c(c(=O)n21)C=CC=CO3 | inactive | inactive | < 50 | inactive | inactive | inactive | < 50 | < 50 | 16 | inactive | inactive | < 50 |  |  |  |  |  | 
CO[C@@]1(Cc2ccccc2)NC(=O)[C@@H](C)n2c1nc1c(c2=O)C=CC=CO1 | inactive | inactive | < 50 | inactive | inactive | inactive | < 50 | < 50 | 15 | inactive | inactive | < 50 |  |  |  |  |  | 
